Assay results: ChEMBL document CHEMBL3769383, “Cefsulodin Inspired Potent and Selective Inhibitors of mPTPB, a Virulent Phosphatase from Mycobacterium tuberculosis” (ACS Med Chem Lett, 2015)
pIC50, pKi: −log10 of the molar value. Calls of active or inactive are those of the source. The calls are words filed in the database; no cut-off is given here.

What was measured:
[1] = Inhibition of Mycobacterium tuberculosis PTPB expressed in Escherichia coli BL21/DE3 cells using pNPP as substrate after 5 mins by spectrophotometry
BL21-DE3 = assay: Potency index, ratio of SPAA IC50 to compound IC50 for Mycobacterium tuberculosis PTPB expressed in Escherichia coli BL21/DE3 cells
[2] = target: Low molecular weight protein-tyrosine phosphatase A (Mycobacterium tuberculosis) (UniProt P9WIA1); assay: Inhibition of Mycobacterium tuberculosis PTPA expressed in Escherichia coli using pNPP as substrate at 200 uM after 5 mins by spectrophotometry
Outline: (§1)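 Single-point screen: the test compound is present at 200 μM in the assay (a compound concentration, not a substrate level). The read-out is phosphatase-catalysed hydrolysis of para-nitrophenyl phosphate.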

[3] = target: Tyrosine-protein phosphatase non-receptor type 1 (Homo sapiens) (UniProt P18031); assay: Inhibition of PTP1B (unknown origin) expressed in Escherichia coli using pNPP as substrate at 200 uM after 5 mins by spectrophotometry; outline: as §1
[4] = target: Tyrosine-protein phosphatase non-receptor type 2 (Homo sapiens) (UniProt P17706); assay: Inhibition of TC-PTP (unknown origin) using pNPP as substrate at 200 uM after 5 mins by spectrophotometry; outline: as §1
[5] = target: Tyrosine-protein phosphatase non-receptor type 22 (Homo sapiens) (UniProt Q9Y2R2); assay: Inhibition of LYP (unknown origin) expressed in Escherichia coli using pNPP as substrate at 200 uM after 5 mins by spectrophotometry; outline: as §1
[6] = target: Tyrosine-protein phosphatase non-receptor type 7 (Homo sapiens) (UniProt P35236); assay: Inhibition of HePTP (unknown origin) expressed in Escherichia coli using pNPP as substrate at 200 uM after 5 mins by spectrophotometry; outline: as §1
[7] = target: Tyrosine-protein phosphatase non-receptor type 6 (Homo sapiens) (UniProt P29350); assay: Inhibition of SHP1 (unknown origin) expressed in Escherichia coli using pNPP as substrate at 200 uM after 5 mins by spectrophotometry; outline: as §1
[8] = target: Tyrosine-protein phosphatase non-receptor type 11 (Homo sapiens) (UniProt Q06124); assay: Inhibition of SHP2 (unknown origin) expressed in Escherichia coli using pNPP as substrate at 200 uM after 5 mins by spectrophotometry; outline: as §1
[9] = target: Tyrosine-protein phosphatase non-receptor type 3 (Homo sapiens) (UniProt P26045); assay: Inhibition of PTPH1 (unknown origin) using pNPP as substrate at 200 uM after 5 mins by spectrophotometry; outline: as §1
[10] = target: Tyrosine-protein phosphatase non-receptor type 9 (Homo sapiens) (UniProt P43378); assay: Inhibition of Meg2 (unknown origin) using pNPP as substrate at 200 uM after 5 mins by spectrophotometry; outline: as §1
[11] = target: Tyrosine-protein phosphatase non-receptor type 13 (Homo sapiens) (UniProt Q12923); assay: Inhibition of FAP1 (unknown origin) expressed in Escherichia coli using pNPP as substrate at 200 uM after 5 mins by spectrophotometry; outline: as §1
[12] = target: Receptor-type tyrosine-protein phosphatase F (Homo sapiens) (UniProt P10586); assay: Inhibition of LAR (unknown origin) using pNPP as substrate at 200 uM after 5 mins by spectrophotometry; outline: as §1
[13] = target: Receptor-type tyrosine-protein phosphatase alpha (Homo sapiens) (UniProt P18433); assay: Inhibition of PTPalpha (unknown origin) using pNPP as substrate at 200 uM after 5 mins by spectrophotometry; outline: as §1
[14] = target: Receptor-type tyrosine-protein phosphatase beta (Homo sapiens) (UniProt P23467); assay: Inhibition of PTPbeta (unknown origin) using pNPP as substrate at 200 uM after 5 mins by spectrophotometry; outline: as §1
[15] = target: Receptor-type tyrosine-protein phosphatase gamma (Homo sapiens) (UniProt P23470); assay: Inhibition of PTPgamma (unknown origin) using pNPP as substrate at 200 uM after 5 mins by spectrophotometry; outline: as §1
[16] = target: Receptor-type tyrosine-protein phosphatase mu (Homo sapiens) (UniProt P28827); assay: Inhibition of PTPmu (unknown origin) using pNPP as substrate at 200 uM after 5 mins by spectrophotometry; outline: as §1
[17] = target: Receptor-type tyrosine-protein phosphatase epsilon (Homo sapiens) (UniProt P23469); assay: Inhibition of PTPepsilon (unknown origin) using pNPP as substrate at 200 uM after 5 mins by spectrophotometry; outline: as §1
[18] = target: Receptor-type tyrosine-protein phosphatase S (Homo sapiens) (UniProt Q13332); assay: Inhibition of PTPsigma (unknown origin) using pNPP as substrate at 200 uM after 5 mins by spectrophotometry; outline: as §1
[19] = target: Dual specificity protein phosphatase 10 (Homo sapiens) (UniProt Q9Y6W6); assay: Inhibition of MKP5 (unknown origin) using pNPP as substrate at 200 uM after 5 mins by spectrophotometry; outline: as §1
[20] = target: Dual specificity protein phosphatase 3 (Homo sapiens) (UniProt P51452); assay: Inhibition of VHR (unknown origin) using pNPP as substrate at 200 uM after 5 mins by spectrophotometry; outline: as §1
[21] = target: Dual specificity protein phosphatase 22 (Homo sapiens) (UniProt Q9NRW4); assay: Inhibition of VHX (unknown origin) expressed in Escherichia coli using pNPP as substrate at 200 uM after 5 mins by spectrophotometry; outline: as §1
[22] = target: Dual specificity protein phosphatase CDC14A (Homo sapiens) (UniProt Q9UNH5); assay: Inhibition of CDC14A (unknown origin) using pNPP as substrate at 200 uM after 5 mins by spectrophotometry; outline: as §1
Laforin (Homo sapiens) = Laforin (Homo sapiens) (UniProt O95278); assay: Inhibition of Laforin (unknown origin) using pNPP as substrate at 200 uM after 5 mins by spectrophotometry; outline: as §1
[23] = target: Low molecular weight phosphotyrosine protein phosphatase (Homo sapiens) (UniProt P24666); assay: Inhibition of LMWPTP (unknown origin) using pNPP as substrate at 200 uM after 5 mins by spectrophotometry; outline: as §1
[24] = target: Serine/threonine-protein phosphatase 5 (Homo sapiens) (UniProt P53041); assay: Inhibition of PP5 (unknown origin) using pNPP as substrate at 200 uM after 5 mins by spectrophotometry; outline: as §1
[25] = target: Receptor-type tyrosine-protein phosphatase C (Homo sapiens) (UniProt P08575); assay: Inhibition of CD45 (unknown origin) expressed in Escherichia coli using pNPP as substrate at 200 uM after 5 mins by spectrophotometry; outline: as §1
RAW264.7 [26] = assay: Inhibition of Mycobacterium tuberculosis PTPB transfected in mouse RAW264.7 cells assessed as increase in ERK1/2 phosphorylation pre-treated for 1 hrs followed by stimulation with IFNgamma for 1 hr by Western blotting method; format: cell-based
RAW264.7 [27] = assay: Inhibition of Mycobacterium tuberculosis PTPB transfected in mouse RAW264.7 cells assessed as increase in p38 phosphorylation pre-treated for 1 hrs followed by stimulation with IFNgamma for 1 hr by Western blotting method; format: cell-based
RAW264.7 [28] = assay: Inhibition of Mycobacterium tuberculosis PTPB transfected in mouse RAW264.7 cells decrease in Akt phosphorylation pre-treated for 1 hrs followed by stimulation with IFNgamma for 1 hr by Western blotting method; format: cell-based
[29] = target: Mitogen-activated protein kinase 1 and 3 (ERK2 and ERK1) (Mus musculus) (UniProt P63085+Q63844); assay: Effect on ERK1/2 phosphorylation in mouse RAW264.7 cells transfected with empty vector at 10 to 40 nM pre-treated for 1 hrs followed by stimulation with IFNgamma for 1 hr by Western blotting method; format: cell-based
[30] = target: MAP kinase p38 (Mus musculus) (UniProt P47811+O08911+Q9WUI1+Q9Z1B7); assay: Effect on p38 phosphorylation in mouse RAW264.7 cells transfected with empty vector at 10 to 40 nM pre-treated for 1 hrs followed by stimulation with IFNgamma for 1 hr by Western blotting method; format: cell-based
[31] = target: RAC-alpha serine/threonine-protein kinase (Mus musculus) (UniProt P31750); assay: Effect on Akt phosphorylation in mouse RAW264.7 cells transfected with empty vector at 10 to 40 nM pre-treated for 1 hrs followed by stimulation with IFNgamma for 1 hr by Western blotting method; format: cell-based
[32] = Reversible competitive inhibition of Mycobacterium tuberculosis PTPB expressed in Escherichia coli BL21/DE3 cells using pNPP as substrate after 5 mins by Lineweaver-Burk plot analysis
[33] = test system: Mycobacterium tuberculosis; assay: Selectivity ratio of IC50 for Mycobacterium tuberculosis PTPA to IC50 for Mycobacterium tuberculosis PTPB
[34] = Selectivity ratio of IC50 for PTP1B (unknown origin) to IC50 for Mycobacterium tuberculosis PTPB
[35] = Selectivity ratio of IC50 for TC-PTP (unknown origin) to IC50 for Mycobacterium tuberculosis PTPB
Outline: (§2)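 Each phosphatase in the 25-enzyme panel was tested for inhibition at 200 μM compound. The mPTPB IC50 was determined against mPTPB-catalysed hydrolysis of para-nitrophenyl phosphate. The ratio is the panel-enzyme IC50 divided by the mPTPB IC50.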

[36] = Selectivity ratio of IC50 for LYP (unknown origin) to IC50 for Mycobacterium tuberculosis PTPB
[37] = Selectivity ratio of IC50 for HePTP (unknown origin) to IC50 for Mycobacterium tuberculosis PTPB
[38] = Selectivity ratio of IC50 for SHP1 (unknown origin) to IC50 for Mycobacterium tuberculosis PTPB; outline: as §2
[39] = Selectivity ratio of IC50 for SHP2 (unknown origin) to IC50 for Mycobacterium tuberculosis PTPB; outline: as §2
[40] = Selectivity ratio of IC50 for PTPH1 (unknown origin) to IC50 for Mycobacterium tuberculosis PTPB; outline: as §2
[41] = Selectivity ratio of IC50 for Meg2 (unknown origin) to IC50 for Mycobacterium tuberculosis PTPB
[42] = Selectivity ratio of IC50 for FAP1 (unknown origin) to IC50 for Mycobacterium tuberculosis PTPB
[43] = Selectivity ratio of IC50 for CD45 (unknown origin) to IC50 for Mycobacterium tuberculosis PTPB
[44] = Selectivity ratio of IC50 for LAR (unknown origin) to IC50 for Mycobacterium tuberculosis PTPB
[45] = Selectivity ratio of IC50 for PTPalpha (unknown origin) to IC50 for Mycobacterium tuberculosis PTPB; outline: as §2
[46] = Selectivity ratio of IC50 for PTPbeta (unknown origin) to IC50 for Mycobacterium tuberculosis PTPB; outline: as §2
[47] = Selectivity ratio of IC50 for PTPgamma (unknown origin) to IC50 for Mycobacterium tuberculosis PTPB; outline: as §2
[48] = Selectivity ratio of IC50 for PTPmu (unknown origin) to IC50 for Mycobacterium tuberculosis PTPB; outline: as §2
[49] = Selectivity ratio of IC50 for PTPepsilon (unknown origin) to IC50 for Mycobacterium tuberculosis PTPB; outline: as §2
[50] = Selectivity ratio of IC50 for PTPsigma (unknown origin) to IC50 for Mycobacterium tuberculosis PTPB; outline: as §2
[51] = Selectivity ratio of IC50 for MKP5 (unknown origin) to IC50 for Mycobacterium tuberculosis PTPB
[52] = Selectivity ratio of IC50 for VHR (unknown origin) to IC50 for Mycobacterium tuberculosis PTPB; outline: as §2
[53] = Selectivity ratio of IC50 for VHX (unknown origin) to IC50 for Mycobacterium tuberculosis PTPB; outline: as §2
[54] = Selectivity ratio of IC50 for CDC14A (unknown origin) to IC50 for Mycobacterium tuberculosis PTPB
[55] = Selectivity ratio of IC50 for Laforin (unknown origin) to IC50 for Mycobacterium tuberculosis PTPB
[56] = Selectivity ratio of IC50 for LMWPTP (unknown origin) to IC50 for Mycobacterium tuberculosis PTPB
[57] = Selectivity ratio of IC50 for PP5 (unknown origin) to IC50 for Mycobacterium tuberculosis PTPB

Chain of Tyrosine-protein phosphatase non-receptor type 3 (Homo sapiens) (P26045 whole entry): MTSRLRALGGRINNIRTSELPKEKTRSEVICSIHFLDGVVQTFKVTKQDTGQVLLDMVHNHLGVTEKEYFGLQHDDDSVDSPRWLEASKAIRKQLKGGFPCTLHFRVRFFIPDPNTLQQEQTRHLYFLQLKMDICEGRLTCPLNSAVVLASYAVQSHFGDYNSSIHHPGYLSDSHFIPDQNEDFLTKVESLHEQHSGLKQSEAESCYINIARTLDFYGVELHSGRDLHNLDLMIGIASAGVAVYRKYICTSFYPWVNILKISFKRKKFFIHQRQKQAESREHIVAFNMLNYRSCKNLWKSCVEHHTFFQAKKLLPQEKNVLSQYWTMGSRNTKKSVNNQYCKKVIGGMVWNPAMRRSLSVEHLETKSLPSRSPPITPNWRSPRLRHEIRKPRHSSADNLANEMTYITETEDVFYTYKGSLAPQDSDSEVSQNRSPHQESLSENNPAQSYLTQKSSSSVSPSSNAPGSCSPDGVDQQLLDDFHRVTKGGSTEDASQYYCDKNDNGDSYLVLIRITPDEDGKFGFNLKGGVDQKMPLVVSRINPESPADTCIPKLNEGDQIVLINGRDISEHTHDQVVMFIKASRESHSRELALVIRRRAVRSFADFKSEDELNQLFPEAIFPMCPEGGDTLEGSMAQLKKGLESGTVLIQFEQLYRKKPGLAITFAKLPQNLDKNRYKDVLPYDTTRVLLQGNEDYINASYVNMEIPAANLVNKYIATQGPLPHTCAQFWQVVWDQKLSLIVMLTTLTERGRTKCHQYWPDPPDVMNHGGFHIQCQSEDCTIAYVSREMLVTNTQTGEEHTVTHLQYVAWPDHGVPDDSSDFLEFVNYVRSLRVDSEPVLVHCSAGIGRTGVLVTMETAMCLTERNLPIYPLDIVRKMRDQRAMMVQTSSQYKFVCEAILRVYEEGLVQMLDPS
Chain of Serine/threonine-protein phosphatase 5 (Homo sapiens) (P53041 whole entry): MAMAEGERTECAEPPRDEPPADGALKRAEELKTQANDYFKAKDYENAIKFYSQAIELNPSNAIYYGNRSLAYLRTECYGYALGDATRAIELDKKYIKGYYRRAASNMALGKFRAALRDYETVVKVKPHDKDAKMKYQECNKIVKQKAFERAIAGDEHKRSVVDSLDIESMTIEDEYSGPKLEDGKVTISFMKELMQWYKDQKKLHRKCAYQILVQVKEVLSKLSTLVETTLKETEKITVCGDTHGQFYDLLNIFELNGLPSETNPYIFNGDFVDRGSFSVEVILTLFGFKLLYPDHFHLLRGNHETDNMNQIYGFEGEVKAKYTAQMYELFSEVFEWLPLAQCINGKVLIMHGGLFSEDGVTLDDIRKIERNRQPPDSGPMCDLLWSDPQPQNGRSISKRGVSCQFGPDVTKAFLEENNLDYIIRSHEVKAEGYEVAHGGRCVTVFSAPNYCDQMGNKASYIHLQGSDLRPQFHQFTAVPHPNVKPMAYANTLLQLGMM
Chain of Tyrosine-protein phosphatase non-receptor type 11 (Homo sapiens) (Q06124 whole entry): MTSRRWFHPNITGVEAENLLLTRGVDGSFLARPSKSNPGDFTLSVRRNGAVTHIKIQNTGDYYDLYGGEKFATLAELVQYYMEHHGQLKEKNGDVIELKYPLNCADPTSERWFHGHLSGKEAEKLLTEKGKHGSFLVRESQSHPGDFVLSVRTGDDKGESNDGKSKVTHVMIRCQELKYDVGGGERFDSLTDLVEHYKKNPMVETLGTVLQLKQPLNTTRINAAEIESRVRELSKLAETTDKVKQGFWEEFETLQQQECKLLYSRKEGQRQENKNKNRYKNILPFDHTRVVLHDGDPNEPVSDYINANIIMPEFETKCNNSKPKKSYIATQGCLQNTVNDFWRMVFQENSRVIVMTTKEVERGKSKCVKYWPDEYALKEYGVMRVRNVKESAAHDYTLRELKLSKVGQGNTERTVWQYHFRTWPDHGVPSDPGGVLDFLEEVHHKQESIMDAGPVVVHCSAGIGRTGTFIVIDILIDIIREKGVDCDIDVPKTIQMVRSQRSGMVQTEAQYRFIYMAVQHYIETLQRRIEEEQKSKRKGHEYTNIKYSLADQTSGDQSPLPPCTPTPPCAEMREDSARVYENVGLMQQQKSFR
Chain of Tyrosine-protein phosphatase non-receptor type 22 (Homo sapiens) (Q9Y2R2 whole entry): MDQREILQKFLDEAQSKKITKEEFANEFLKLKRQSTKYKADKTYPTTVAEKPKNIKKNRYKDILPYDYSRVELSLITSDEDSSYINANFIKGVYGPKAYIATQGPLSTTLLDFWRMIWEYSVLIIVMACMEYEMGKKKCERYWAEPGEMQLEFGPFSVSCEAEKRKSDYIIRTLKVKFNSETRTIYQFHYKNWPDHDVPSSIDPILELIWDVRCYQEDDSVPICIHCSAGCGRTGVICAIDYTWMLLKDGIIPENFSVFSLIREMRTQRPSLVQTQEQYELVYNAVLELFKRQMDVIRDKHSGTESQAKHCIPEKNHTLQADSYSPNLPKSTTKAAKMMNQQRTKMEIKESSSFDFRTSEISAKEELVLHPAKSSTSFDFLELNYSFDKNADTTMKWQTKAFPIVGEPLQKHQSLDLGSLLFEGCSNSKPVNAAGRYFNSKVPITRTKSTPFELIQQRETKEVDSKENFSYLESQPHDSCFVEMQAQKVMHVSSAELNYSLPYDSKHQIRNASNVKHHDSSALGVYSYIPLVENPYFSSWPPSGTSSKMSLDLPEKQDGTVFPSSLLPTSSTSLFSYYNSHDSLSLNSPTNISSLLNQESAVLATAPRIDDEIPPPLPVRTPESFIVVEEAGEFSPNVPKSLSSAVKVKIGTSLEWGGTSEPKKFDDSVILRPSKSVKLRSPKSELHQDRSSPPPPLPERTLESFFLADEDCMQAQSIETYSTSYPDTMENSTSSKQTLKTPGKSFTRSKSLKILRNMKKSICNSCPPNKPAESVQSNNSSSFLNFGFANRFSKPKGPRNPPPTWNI
Chain of Low molecular weight phosphotyrosine protein phosphatase (Homo sapiens) (P24666 whole entry): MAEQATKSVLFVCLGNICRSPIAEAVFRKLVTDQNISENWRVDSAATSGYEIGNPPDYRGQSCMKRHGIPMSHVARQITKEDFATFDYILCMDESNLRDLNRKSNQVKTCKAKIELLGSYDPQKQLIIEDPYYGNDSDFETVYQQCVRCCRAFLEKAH
Chain of Mitogen-activated protein kinase 1 and 3 (ERK2 and ERK1) (Mus musculus) (P63085 whole entry, looked up): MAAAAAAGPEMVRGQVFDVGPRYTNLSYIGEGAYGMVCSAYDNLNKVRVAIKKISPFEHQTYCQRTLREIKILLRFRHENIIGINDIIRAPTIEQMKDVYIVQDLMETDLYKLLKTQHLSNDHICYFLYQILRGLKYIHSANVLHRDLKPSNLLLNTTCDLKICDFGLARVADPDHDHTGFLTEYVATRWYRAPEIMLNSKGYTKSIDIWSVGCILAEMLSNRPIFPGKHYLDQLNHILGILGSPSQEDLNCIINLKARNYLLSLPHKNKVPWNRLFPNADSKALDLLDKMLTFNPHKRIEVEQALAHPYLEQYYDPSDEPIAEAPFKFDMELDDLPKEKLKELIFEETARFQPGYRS
Chain of Mitogen-activated protein kinase 1 and 3 (ERK2 and ERK1) (Mus musculus) (Q63844 whole entry, looked up): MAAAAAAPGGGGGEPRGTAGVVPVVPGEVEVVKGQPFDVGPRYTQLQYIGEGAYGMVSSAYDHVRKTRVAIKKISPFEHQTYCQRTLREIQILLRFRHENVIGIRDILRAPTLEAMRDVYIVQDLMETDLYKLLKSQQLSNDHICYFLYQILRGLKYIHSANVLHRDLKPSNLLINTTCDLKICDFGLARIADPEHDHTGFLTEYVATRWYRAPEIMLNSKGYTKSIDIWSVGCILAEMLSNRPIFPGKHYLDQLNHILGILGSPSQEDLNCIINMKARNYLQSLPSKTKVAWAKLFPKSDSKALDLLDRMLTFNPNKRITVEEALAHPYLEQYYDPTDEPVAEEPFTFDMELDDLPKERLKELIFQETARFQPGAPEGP
Chain of Receptor-type tyrosine-protein phosphatase epsilon (Homo sapiens) (P23469 whole entry): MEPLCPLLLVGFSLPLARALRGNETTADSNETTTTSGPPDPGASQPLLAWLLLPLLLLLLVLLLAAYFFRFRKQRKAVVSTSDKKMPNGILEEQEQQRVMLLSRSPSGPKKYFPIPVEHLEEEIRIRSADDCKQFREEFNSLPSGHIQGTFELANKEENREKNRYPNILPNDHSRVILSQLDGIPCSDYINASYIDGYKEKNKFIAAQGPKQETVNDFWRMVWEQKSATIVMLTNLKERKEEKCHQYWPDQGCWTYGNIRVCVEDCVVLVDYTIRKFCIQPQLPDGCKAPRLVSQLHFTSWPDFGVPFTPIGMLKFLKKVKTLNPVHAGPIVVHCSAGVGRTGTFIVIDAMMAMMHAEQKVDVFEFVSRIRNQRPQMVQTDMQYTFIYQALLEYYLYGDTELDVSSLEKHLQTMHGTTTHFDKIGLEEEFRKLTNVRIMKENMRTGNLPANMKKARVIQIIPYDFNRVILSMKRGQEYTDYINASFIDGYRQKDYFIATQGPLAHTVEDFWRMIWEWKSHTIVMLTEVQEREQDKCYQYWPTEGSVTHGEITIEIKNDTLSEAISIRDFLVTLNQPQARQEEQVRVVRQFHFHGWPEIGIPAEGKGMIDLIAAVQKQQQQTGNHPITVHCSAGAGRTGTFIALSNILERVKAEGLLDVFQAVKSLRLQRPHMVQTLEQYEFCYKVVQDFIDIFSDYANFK
Chain of Dual specificity protein phosphatase 3 (Homo sapiens) (P51452 whole entry, looked up): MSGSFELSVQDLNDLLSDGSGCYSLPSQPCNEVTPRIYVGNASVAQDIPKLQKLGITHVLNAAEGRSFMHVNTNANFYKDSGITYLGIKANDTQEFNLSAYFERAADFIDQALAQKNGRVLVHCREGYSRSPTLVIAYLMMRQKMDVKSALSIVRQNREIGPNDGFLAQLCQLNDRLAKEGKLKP
Chain of Tyrosine-protein phosphatase non-receptor type 7 (Homo sapiens) (P35236 whole entry): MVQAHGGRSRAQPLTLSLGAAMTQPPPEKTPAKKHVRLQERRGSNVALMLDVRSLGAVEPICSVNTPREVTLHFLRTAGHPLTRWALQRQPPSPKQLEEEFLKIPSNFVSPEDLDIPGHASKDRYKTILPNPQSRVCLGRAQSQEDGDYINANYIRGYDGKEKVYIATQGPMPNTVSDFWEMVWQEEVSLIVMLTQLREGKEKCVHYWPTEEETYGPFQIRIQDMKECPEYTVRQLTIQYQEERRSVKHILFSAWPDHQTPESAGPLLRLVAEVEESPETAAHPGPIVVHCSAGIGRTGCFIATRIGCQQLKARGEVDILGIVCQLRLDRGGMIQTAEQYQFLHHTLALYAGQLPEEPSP

## O=C(Nc1ccccc1)C(c1ccccc1)S(=O)(=O)O (racemic)
[1]
  pIC50: 6.00
BL21-DE3
  Ratio IC50: 180

## O=C(NC1CC1)C(c1ccccc1)S(=O)(=O)O (racemic)
[1]
  pIC50: 5.25
BL21-DE3
  Ratio IC50: 32

## O=C(C(c1ccccc1)S(=O)(=O)O)N1CCCC2CCCCC21 (racemic)
[1]
  pIC50: 7.74
[2]
  inhibition: inactive
[3]
  inhibition: inactive
[4]
  inhibition: inactive
[5]
  inhibition: inactive
[6]
  inhibition: inactive
[7]
  inhibition: inactive
[8]
  inhibition: inactive
[9]
  inhibition: inactive
[10]
  inhibition: inactive
[11]
  inhibition: inactive
[12]
  inhibition: inactive
[13]
  inhibition: inactive
[14]
  inhibition: inactive
[15]
  inhibition: inactive
[16]
  inhibition: inactive
[17]
  inhibition: inactive
[18]
  inhibition: inactive
[19]
  inhibition: inactive
[20]
  inhibition: inactive
[21]
  inhibition: inactive
[22]
  inhibition: inactive
Laforin (Homo sapiens)
  inhibition: inactive
[23]
  inhibition: inactive
[24]
  inhibition: inactive
[25]
  inhibition: inactive
RAW264.7 [26]
  inhibition: Dose-dependent effect
RAW264.7 [27]
  inhibition: Dose-dependent effect
RAW264.7 [28]
  inhibition: Dose-dependent effect
[29]
  Activity: inactive
[30]
  Activity: inactive
[31]
  Activity: inactive
[32]
  pKi: 8.10
[33]
  Ratio IC50: > 10000
[34]
  Ratio IC50: > 10000
[35]
  Ratio IC50: > 10000
[36]
  Ratio IC50: > 10000
[37]
  Ratio IC50: > 10000
[38]
  Ratio IC50: > 10000
[39]
  Ratio IC50: > 10000
[40]
  Ratio IC50: > 10000
[41]
  Ratio IC50: > 10000
[42]
  Ratio IC50: > 10000
[43]
  Ratio IC50: > 10000
[44]
  Ratio IC50: > 10000
[45]
  Ratio IC50: > 10000
[46]
  Ratio IC50: > 10000
[47]
  Ratio IC50: > 10000
[48]
  Ratio IC50: > 10000
[49]
  Ratio IC50: > 10000
[50]
  Ratio IC50: > 10000
[51]
  Ratio IC50: > 10000
[52]
  Ratio IC50: > 10000
[53]
  Ratio IC50: > 10000
[54]
  Ratio IC50: > 10000
[55]
  Ratio IC50: > 10000
[56]
  Ratio IC50: > 10000
[57]
  Ratio IC50: > 10000
